Laboratory results from ChEMBL document CHEMBL3826892, “Second-Generation Phenylthiazole Antibiotics with Enhanced Pharmacokinetic Properties” (J Med Chem, 2016).
Values after ≈ are worked out from the molar mass of the structure shown.

Legend:
HaCaT [1] = assay: Cytotoxicity against human HaCaT cells assessed as cell viability up to 16 ug/ml after 2 hrs by MTS assay; format: cell-based
Procedure, shortened: (§1)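 HaCaT keratinocytes were grown in DMEM with 10% FBS at 37 °C, 5% CO₂. They were exposed in triplicate to 8–256 μg/mL for 2 h, then MTS was added. Background-corrected absorbance was expressed as % viability relative to a DMSO vehicle control.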

Staphylococcus aureus [2] = assay: Bactericidal activity against methicillin-resistant Staphylococcus aureus USA300 assessed as time required to reduce bacterial inoculum to zero colony forming units at 3 times MIC by time kill assay; format: functional
Procedure, shortened: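 Samples taken at 2, 4, 6, 8, 10, 12 and 24 h were serially diluted in PBS and plated on trypticase soy agar. Viable CFU/mL were counted after at least 16 h at 37 °C.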

Staphylococcus aureus [3] = assay: Antimicrobial activity against methicillin-resistant Staphylococcus aureus RCMB 2658 clinical isolate after 20 hrs by broth microdilution method; format: functional; conditions: RCMB 2658, 20 h
Procedure, shortened: (§2)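 CLSI broth microdilution in cation-adjusted Mueller Hinton broth. Compounds were serially diluted in triplicate and plates held at 37 °C for 20 h. MIC was taken by eye as the lowest concentration with no visible growth, and the average of the triplicate determinations is reported.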

[4] = Aqueous solubility of the compound in PBS after 2 hrs by turbidity assay; format: physicochemical
Procedure, shortened: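 Serial dilutions were made […] and diluted 100-fold into PBS. After 2 h, turbidity was read at 540 nm with pre-addition background subtracted. Turbidity was taken as absorbance > blank mean + 3 SD. Solubility limit is the highest concentration with no turbidity.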

Staphylococcus aureus [5] = assay: Potency index, ratio of vancomycin MIC to compound MIC for methicillin-resistant Staphylococcus aureus RCMB 2658 clinical isolate; format: functional
[6] = Apparent permeability across apical to basolateral side in human Caco2 cells at pH 6.5 after 2 hrs by LC/MS/MS analysis; format: ADME, cell-based; conditions: Caco-2, pH 6.5
Procedure, shortened: (§3)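 Caco-2 cells were grown and differentiated for 3 weeks, fed every 2 days. Compound was added to the apical or basolateral side and measured on the opposite side after 2 h by LC/MS/MS. Apical buffer was pH 6.5 transport buffer (glucose, 10 mM HEPES, HBSS) with 100 μM Lucifer yellow; basolateral buffer was pH 7.4. Lucifer yellow fluorescence checked monolayer integrity. Papp = (dQ/dt)/C₀A; efflux ratio = Papp(B→A)/Papp(A→B).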

Staphylococcus aureus [7] = assay: Antimicrobial activity against methicillin-resistant Staphylococcus aureus USA100 NRS382 clinical isolate after 20 hrs by broth microdilution method; format: functional; conditions: USA100 NRS382, 20 h; procedure, shortened: as §2
[8] = Efflux ratio of apparent permeability from basolateral to apical side over apical to basolateral side in human Caco2 cells after 2 hrs by LC/MS/MS analysis; format: ADME, cell-based; conditions: Caco-2; procedure, shortened: as §3
Rattus norvegicus [9] = assay: Elimination rate constant in Sprague-Dawley rat plasma at 50 mg/kg administered via oral gavage by LC/MS/MS analysis; format: ADME, organism-based; conditions: in vivo
Procedure, shortened: (§4)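 Male naive Sprague-Dawley rats (n = 3) received a single 50 mg/kg oral gavage dose in 5% ethanol, 45% PEG 400, 50% water. Blood was collected into EDTA-K2 tubes over 24 h post dose. Plasma was protein-precipitated with acetonitrile and parent was quantified by LC/MS/MS to derive PK parameters.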

Staphylococcus aureus [10] = assay: Bactericidal activity against methicillin-resistant Staphylococcus aureus USA200 NRS383 clinical isolate after 20 hrs by broth microdilution method; format: functional; conditions: USA200 NRS383, 20 h
Staphylococcus aureus [11] = assay: Antimicrobial activity against methicillin-resistant Staphylococcus aureus NRS119 clinical isolate after 20 hrs by broth microdilution method; format: functional; conditions: NRS119, 20 h; procedure, shortened: as §2
Rattus norvegicus [12] = assay: Half life in Sprague-Dawley rat plasma at 50 mg/kg administered via oral gavage measured 24 hrs post dose by LC/MS/MS analysis; format: ADME, organism-based; conditions: in vivo; procedure, shortened: as §4
Staphylococcus aureus [13] = assay: Antimicrobial activity against methicillin-resistant Staphylococcus aureus USA300 NRS384 clinical isolate after 20 hrs by broth microdilution method; format: functional; conditions: USA300 NRS384, 20 h; procedure, shortened: as §2
Staphylococcus aureus [14] = assay: Antimicrobial activity against methicillin-sensitive Staphylococcus aureus NRS72 clinical isolate after 20 hrs by broth microdilution method; format: functional; conditions: NRS72, 20 h; procedure, shortened: as §2
[15] = Apparent permeability across basolateral to apical side in human Caco2 cells at pH 7.4 after 2 hrs by LC/MS/MS analysis; conditions: Caco-2, pH 7.4
[16] = Mean residence time in Sprague-Dawley rat plasma at 50 mg/kg administered via oral gavage measured 24 hrs post dose by LC/MS/MS analysis; format: ADME, organism-based; procedure, shortened: as §4
Staphylococcus aureus [17] = assay: Bactericidal activity against methicillin-resistant Staphylococcus aureus USA400 NRS123 clinical isolate after 20 hrs by broth microdilution method; format: functional; conditions: USA400 NRS123, 20 h
Staphylococcus aureus [18] = assay: Antimicrobial activity against methicillin-resistant Staphylococcus aureus USA200 NRS383 clinical isolate after 20 hrs by broth microdilution method; format: functional; conditions: USA200 NRS383, 20 h; procedure, shortened: as §2
Staphylococcus aureus [19] = assay: Bactericidal activity against methicillin-sensitive Staphylococcus aureus NRS72 clinical isolate after 20 hrs by broth microdilution method; format: functional; conditions: NRS72, 20 h
Staphylococcus aureus [20] = assay: Antimicrobial activity against vancomycin-resistant Staphylococcus aureus 10 clinical isolate after 20 hrs by broth microdilution method; format: functional; conditions: isolate 10, 20 h; procedure, shortened: as §2
Staphylococcus aureus [21] = assay: Bactericidal activity against methicillin-resistant Staphylococcus aureus NRS119 clinical isolate after 20 hrs by broth microdilution method; format: functional; conditions: NRS119, 20 h
Enterococcus faecium [22] = assay: Bactericidal activity against vancomycin-resistant Enterococcus faecium ATCC 700221 after 20 hrs by broth microdilution method; format: functional; conditions: ATCC 700221, 20 h
[23] = Ratio of non toxic dose for cytotoxicity against human HaCaT cells to MIC for methicillin-resistant Staphylococcus aureus RCMB 2658 clinical isolate; format: toxicity, cell-based
Procedure, shortened: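 HaCaT keratinocytes in DMEM with 10% FBS at 37 °C, 5% CO2, exposed for 2 h to 8–256 μg/mL, then MTS read-out. Viability is given as a percentage of the DMSO control, in triplicate. The highest non-toxic concentration is divided by the MRSA MIC.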

Staphylococcus aureus [24] = assay: Bactericidal activity against methicillin-resistant Staphylococcus aureus USA300 NRS384 clinical isolate after 20 hrs by broth microdilution method; format: functional; conditions: USA300 NRS384, 20 h
[25] = Total AUC in Sprague-Dawley rat plasma at 50 mg/kg administered via oral gavage measured 24 hrs post dose by LC/MS/MS analysis; format: ADME, organism-based; design: dose 50 mg/kg, route oral, time AUCmax; procedure, shortened: as §4
Staphylococcus aureus [26] = assay: Bactericidal activity against methicillin-resistant Staphylococcus aureus USA100 NRS382 clinical isolate after 20 hrs by broth microdilution method; format: functional; conditions: USA100 NRS382, 20 h
[27] = Cmax in Sprague-Dawley rat plasma at 50 mg/kg administered via oral gavage measured 24 hrs post dose by LC/MS/MS analysis; format: ADME, organism-based; design: dose 50 mg/kg, route oral; procedure, shortened: as §4
Staphylococcus aureus [28] = assay: Antimicrobial activity against methicillin-resistant Staphylococcus aureus USA400 NRS123 clinical isolate after 20 hrs by broth microdilution method; format: functional; conditions: USA400 NRS123, 20 h; procedure, shortened: as §2
Enterococcus faecium [29] = assay: Antimicrobial activity against vancomycin-resistant Enterococcus faecium ATCC 700221 after 20 hrs by broth microdilution method; format: functional; conditions: ATCC 700221, 20 h; procedure, shortened: as §2
HaCaT [30] = assay: Cytotoxicity against human HaCaT cells assessed as cell viability up to 64 ug/ml after 2 hrs by MTS assay; format: cell-based; procedure, shortened: as §1
[31] = AUClast in Sprague-Dawley rat plasma at 50 mg/kg administered via oral gavage measured 24 hrs post dose by LC/MS/MS analysis; format: ADME, organism-based; design: dose 50 mg/kg, time 0 - last, route oral; procedure, shortened: as §4
[32] = Tmax in Sprague-Dawley rat plasma at 50 mg/kg administered via oral gavage measured 24 hrs post dose by LC/MS/MS analysis; format: ADME, organism-based; procedure, shortened: as §4
Staphylococcus aureus [33] = assay: Bactericidal activity against vancomycin-resistant Staphylococcus aureus 10 clinical isolate after 20 hrs by broth microdilution method; format: functional; conditions: isolate 10, 20 h

CCCCc1ccc(-c2nc(C)c(/C(C)=N/NC(=N)N)s2)cc1
Activity (HaCaT [1]): Non-toxic
Time (Staphylococcus aureus [2]): 6 h
MIC (Staphylococcus aureus [3]): 4.8 µg/mL (≈ 14.6 µM)

Cc1nc(-c2ccc(C3=CCCCC3)cc2)sc1-c1ccnc(N)n1
solubility kinetic at 2 h [4]: 37 µM (≈ 12.9 µg/mL)
Ratio (Staphylococcus aureus [5]): 1
MIC (Staphylococcus aureus [3]): 0.78 µg/mL (≈ 2.24 µM)

CCCCc1ccc(-c2nc(C)c(-c3ccnc(N=C(N(C)C)N(C)C)n3)s2)cc1
MIC (Staphylococcus aureus [3]): > 25 µg/mL

Cc1nc(-c2ccc(C3=CCCCCC3)cc2)sc1-c1ccnc(N)n1
MIC (Staphylococcus aureus [3]): 3.12 µg/mL (≈ 8.61 µM)

CCCCc1ccc(-c2nc(C)c(-c3ccnc(NN)n3)s2)cc1
Papp A→B at 2 h [6]: 1.6 ×10⁻⁶ cm/s
MIC (Staphylococcus aureus [7]): 2 µg/mL (≈ 5.89 µM)
solubility kinetic at 2 h [4]: 55 µM (≈ 18.7 µg/mL)
efflux ratio at 2 h [8]: 1.8
Kel (Rattus norvegicus [9]): 0.19 h⁻¹
MBC (Staphylococcus aureus [10]): 2 µg/mL (≈ 5.89 µM)
MIC (Staphylococcus aureus [11]): 2 µg/mL (≈ 5.89 µM)
t1/2 (Rattus norvegicus [12]): 8.24 h
Time (Staphylococcus aureus [2]): 2 h
MIC (Staphylococcus aureus [3]): 0.4 µg/mL (≈ 1.18 µM)
MIC (Staphylococcus aureus [13]): 2 µg/mL (≈ 5.89 µM)
MIC (Staphylococcus aureus [14]): 2 µg/mL (≈ 5.89 µM)
Papp B→A at 2 h [15]: 2.8 ×10⁻⁶ cm/s
MRT [16]: 7.74 h
MBC (Staphylococcus aureus [17]): 2 µg/mL (≈ 5.89 µM)
MIC (Staphylococcus aureus [18]): 2 µg/mL (≈ 5.89 µM)
MBC (Staphylococcus aureus [19]): 8 µg/mL (≈ 23.6 µM)
MIC (Staphylococcus aureus [20]): 1 µg/mL (≈ 2.95 µM)
MBC (Staphylococcus aureus [21]): 2 µg/mL (≈ 5.89 µM)
MBC (Enterococcus faecium [22]): 8 µg/mL (≈ 23.6 µM)
selectivity ratio [23]: 160
MBC (Staphylococcus aureus [24]): 2 µg/mL (≈ 5.89 µM)
AUC at 24 h [25]: 100000 ng·h/mL
MBC (Staphylococcus aureus [26]): 4 µg/mL (≈ 11.8 µM)
Cmax [27]: 9330 ng/mL
MIC (Staphylococcus aureus [28]): 2 µg/mL (≈ 5.89 µM)
MIC (Enterococcus faecium [29]): 2 µg/mL (≈ 5.89 µM)
Activity (HaCaT [30]): Non-toxic
AUC(0-t) at 24 h [31]: 83200 ng·h/mL
Tmax [32]: 4.67 h
MBC (Staphylococcus aureus [33]): 2 µg/mL (≈ 5.89 µM)

CCCCc1ccc(-c2nc(C)c(-c3ccnc(N4CCCC4)n3)s2)cc1
MIC (Staphylococcus aureus [3]): > 25 µg/mL

CCCCc1ccc(-c2nc(C)c(-c3ccn4ncnc4n3)s2)cc1
MIC (Staphylococcus aureus [3]): > 25 µg/mL

CCCCc1ccc(-c2nc(C)c(-c3ccnc(NC#N)n3)s2)cc1
MIC (Staphylococcus aureus [3]): 18.7 µg/mL (≈ 53.5 µM)

Cc1nc(-c2ccc(-c3ccsc3)cc2)sc1-c1ccnc(N)n1
solubility kinetic at 2 h [4]: 8.5 µM (≈ 2.98 µg/mL)
MIC (Staphylococcus aureus [3]): 6.25 µg/mL (≈ 17.8 µM)

CCCCc1ccc(-c2nc(C)c(-c3ccnc(NC)n3)s2)cc1
MIC (Staphylococcus aureus [3]): > 25 µg/mL

CCCCc1ccc(-c2nc(C)c(-c3ccnc(NC(=N)N)n3)s2)cc1
MIC (Staphylococcus aureus [3]): 1.56 µg/mL (≈ 4.26 µM)

Cc1nc(-c2ccc(/C=C/C3CCCCC3)cc2)sc1-c1ccnc(N)n1
MIC (Staphylococcus aureus [3]): 3.12 µg/mL (≈ 8.29 µM)

CCCCc1ccc(-c2nc(C)c(-c3ccnc(-c4cccnc4)n3)s2)cc1
MIC (Staphylococcus aureus [3]): 17.2 µg/mL (≈ 44.5 µM)

Cc1nc(-c2ccc(C=C3CCCCC3)cc2)sc1-c1ccnc(N)n1
MIC (Staphylococcus aureus [3]): 1.56 µg/mL (≈ 4.3 µM)
